{"source": "paper PMC7004075", "about": "(Clinical Pharmacology in Drug Development, 2019)", "key": {"[1]": {"test_system": "endogenous glucose production, nonhepatic glucose uptake", "conditions": "peripheral administration at 1.8 pmol/kg/min, preclinical; cited from earlier work"}, "patients with T2DM": {"test_system": "patients with T2DM", "assay": "Safety and tolerability", "assay_type": "in vivo, human", "conditions": "for overall safety and tolerability: patients with T2DM, different dosing conditions"}, "[2]": {"assay": "Plasma insulin tregopil pharmacokinetics, Cohort 2", "assay_type": "in vivo, human", "conditions": "for plasma insulin tregopil Cmax, mean ± SD / plasma insulin tregopil AUC0-180min, mean ± SD: 30 mg oral"}, "[3]": {"test_system": "plasma glucose in patients with T2DM", "assay": "Plasma glucose pharmacodynamics, Cohort 1", "assay_type": "in vivo, human"}, "[4]": {"test_system": "plasma glucose in patients with T2DM", "assay": "Plasma glucose pharmacodynamics, Cohort 2", "assay_type": "in vivo, human", "method_in_brief": "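Dosing was before each of 2 ADA meals set 4, 5 or 6 h apart and eaten within 30 min. Blood was taken predose and 10–180 min postdose. Baseline-adjusted glucose AUC0‑180min and Cmin were analysed by a mixed-effects model (sequence, period, treatment; patient-within-sequence random).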"}, "[5]": {"conditions": "Cohort 2, 5-hour between-meal interval, afternoon dose"}, "[6]": {"conditions": "Cohort 2, 5-hour between-meal interval, morning dose"}}}
{"substance": "human insulin: human insulin infused into portal vein or peripherally in preclinical studies", "values": [{"measurement": "increase in plasma insulin levels in the peripheral artery", "setting": "[1]", "value": 2, "unit": "fold"}]}
{"substance": "insulin tregopil: PEGylated recombinant human insulin with a single methoxy-triethylene-glycol-propionyl unit on the Lys-β29-amino group; oral tablets", "values": [{"measurement": "events of hypoglycemia", "setting": "patients with T2DM; Cohort 1", "value": 4, "unit": "events"}, {"measurement": "events of hypoglycemia", "setting": "patients with T2DM; Cohort 1, 30 minute premeal dosing time group", "value": 3, "unit": "events"}, {"measurement": "events of hypoglycemia", "setting": "patients with T2DM; Cohort 2, all in the afternoon", "value": 5, "unit": "events"}, {"measurement": "events of hypoglycemia", "setting": "patients with T2DM; all cohorts", "value": 43, "unit": "events"}, {"measurement": "hypoglycemic events mild in severity", "setting": "patients with T2DM; all cohorts", "value": 83.7, "unit": "%"}, {"measurement": "patient discontinuations from the study due to AEs", "setting": "patients with T2DM; all cohorts", "value": "no patient discontinuations"}, {"measurement": "duration of hypoglycemic symptoms", "setting": "patients with T2DM; generally", "value": "approximately 30 minutes"}, {"measurement": "overall safety and tolerability", "setting": "patients with T2DM", "value": "safe and well tolerated"}, {"measurement": "overall safety and tolerability", "setting": "patients with T2DM; listed as Insulin tregopil", "value": "well tolerated"}, {"measurement": "intersubject variability of plasma insulin tregopil AUC0-180mins", "setting": "[2]; Cohort 2", "value": 144.0, "unit": "%"}, {"measurement": "intersubject variability of plasma insulin tregopil Cmax", "setting": "[2]; Cohort 2", "value": 124.7, "unit": "%"}, {"measurement": "intrasubject variability of plasma insulin tregopil Cmax", "setting": "[2]; Cohort 2", "value": 64.7, "unit": "%"}, {"measurement": "plasma insulin tregopil Cmax, mean ± SD", "setting": "[2]; Cohort 2, 4-hour between-meal interval, afternoon dose", "value": "6760 ± 7680", "unit": "µg/mL"}, {"measurement": "plasma insulin tregopil Cmax, mean ± SD", "setting": "[2]; Cohort 2, 4-hour between-meal interval, morning dose", "value": "11330 ± 9870", "unit": "µg/mL"}, {"measurement": "plasma insulin tregopil AUC0-180min, mean ± SD", "setting": "[2]; [5]", "value": "209.27 ± 186.61", "unit": "mg·min/mL"}, {"measurement": "plasma insulin tregopil Cmax, mean ± SD", "setting": "[2]; [5]", "value": "7139 ± 5691", "unit": "µg/mL"}, {"measurement": "plasma insulin tregopil AUC0-180min, mean ± SD", "setting": "[2]; [6]", "value": "320.60 ± 196.340", "unit": "mg·min/mL"}, {"measurement": "plasma insulin tregopil Cmax, mean ± SD", "setting": "[2]; [6]", "value": "10140 ± 5310", "unit": "µg/mL"}, {"measurement": "plasma insulin tregopil Cmax, mean ± SD", "setting": "[2]; Cohort 2, 6-hour between-meal interval, morning dose (first value)", "value": "11320 ± 8730", "unit": "µg/mL"}, {"measurement": "2-hour postprandial glucose (PPG), higher than the premeal levels", "setting": "[3]; Cohort 1, 10 minute premeal group (placebo 55%)", "value": 36, "unit": "%"}, {"measurement": "2-hour postprandial glucose (PPG), higher than the premeal levels", "setting": "[3]; Cohort 1, 20 minute premeal group (placebo 55%)", "value": 55, "unit": "%"}, {"measurement": "2-hour postprandial glucose (PPG), higher than the premeal levels", "setting": "[3]; Cohort 1, 30 minute premeal group (placebo 55%)", "value": 77, "unit": "%"}, {"measurement": "duration of glucose-lowering action", "setting": "[3]; oral, patients with T2DM", "value": "approximately 2 hours"}, {"measurement": "intrasubject variability for the baseline-adjusted PD response Cmin", "setting": "[4]; Cohort 2, insulin tregopil groups (placebo 9.16%)", "value": 11.61, "unit": "%"}, {"measurement": "intrasubject variability for the baseline-adjusted PD response AUC0-180mins", "setting": "[4]; Cohort 2, insulin tregopil groups (placebo 9.17%)", "value": 8.41, "unit": "%"}]}
